Data set [1] deals with Mus musculus. The data set can be described thus: Toxicity in BALB/c nu/nu mouse xenografted with human DMS53 cells assessed as change in body weight at 8 mg/kg, iv administered for 5 days a week measured after 21 days. In kind it is organism-based, DMS-53. On the set-up: dose 8 mg/kg, route intravenous. The note with it: in vivo, 504 h. In a few lines:
(§1)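 DMS-53 xenografts in nude mice; dosing started at 100 mm3 tumor volume. Agents given iv via tail vein, 5 days/week for 21 days, vehicle 30% propylene glycol/saline, vehicle-treated controls. Mice sacrificed day 21. Body and organ weights and hematological indices recorded. Spleen, kidney, liver, heart, lungs and brain were stained with H&E, Perls' and Gomori Trichrome and read by an independent veterinary pathologist.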
Background: Xenograft models place foreign cells or tissue in a host animal.

The subject of data set [2] is Mus musculus. The data set can be described thus: Toxicity in BALB/c nu/nu mouse xenografted with human DMS53 cells assessed as change in hematocrit level at 20 mg/kg, po administered for 3 times a week measured after 20 days. In kind it is organism-based, DMS-53. More on the design: dose 20 mg/kg, route oral. The note with it: in vivo, 480 h. In a few lines: (§2)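 Nude mice bearing DMS-53 xenografts gavaged 3 times/week for 20 days, vehicle 30% propylene glycol/saline, vehicle controls, n = 6-11 mice/condition. Sacrifice on day 20. Organ weights and hematological indices recorded. Spleen, kidney, liver, heart, lungs and brain examined histologically, hearts stained with Gomori Trichrome for fibrosis.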

Data set [3] concerns Mus musculus. The data set can be described thus: Toxicity in BALB/c nu/nu mouse xenografted with human DMS53 cells assessed as cardiac fibrosis at 4 mg/kg, iv administered for 5 days a week measured after 21 days by […]. In kind it is organism-based, Heart, DMS-53. On the set-up: dose 4 mg/kg, route intravenous. Particulars: in vivo, 504 h. In a few lines:
(§3)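 DMS-53 xenograft nude mice given agents iv by tail vein 5 days/week in 30% propylene glycol/saline for 21 days. At sacrifice, heart sections were stained with Gomori Trichrome to detect fibrosis. Spleen, kidney, liver, heart, lungs and brain were also stained with H&E and Perls' and examined by an independent veterinary pathologist.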

Data set [4] concerns Mus musculus. In words: Toxicity in BALB/c nu/nu mouse xenografted with human DMS53 cells assessed as change in hemoglobin level at 20 mg/kg, po administered for 3 times a week measured after 20 days. Type of data set: organism-based, DMS-53. On the set-up: dose 20 mg/kg, route oral. Particulars: in vivo, 480 h. In a few lines:
as §2

In data set [5] the test system is Mus musculus. The data set can be described thus: Toxicity in BALB/c nu/nu mouse xenografted with human DMS53 cells assessed as change in hematopoetic cells in splenic red pulp at 4 mg/kg, iv administered for 5 days a week measured after 21 days by hematoxylin and eosin staining method. In kind it is organism-based, DMS-53. More on the design: dose 4 mg/kg, route intravenous. The note with it: in vivo, 504 h. In a few lines: as §1

Data set [6] concerns Mus musculus. The data set can be described thus: Toxicity in BALB/c nu/nu mouse xenografted with human DMS53 cells assessed as change in organ weight at 8 mg/kg, iv administered for 5 days a week measured after 21 days. Type of data set: organism-based, DMS-53. Particulars: in vivo, 504 h. More on the design: dose 8 mg/kg, route intravenous. In a few lines: (§4)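 DMS-53 xenograft-bearing nude mice, treatment started at 100 mm3 tumour volume: iv tail-vein dosing in 30% propylene glycol/saline, 5 days/week for 21 days. Organs were weighed at sacrifice and compared with vehicle-control mice.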

Data set [7] has as its system Mus musculus. The data set can be described thus: Toxicity in BALB/c nu/nu mouse xenografted with human DMS53 cells assessed as change in organ weight at 4 mg/kg, iv administered for 5 days a week measured after 21 days. On the set-up: dose 4 mg/kg, route intravenous. Particulars: in vivo, 504 h. Type of data set: organism-based, DMS-53. In a few lines:
as §4

Data set [8] relates to Mus musculus. The data set can be described thus: Toxicity in BALB/c nu/nu mouse xenografted with human DMS53 cells assessed as change in hematopoetic cells in splenic red pulp at 8 mg/kg, iv administered for 5 days a week measured after 21 days by hematoxylin and eosin staining method. In kind it is organism-based, DMS-53. The note with it: in vivo, 504 h. On the set-up: dose 8 mg/kg, route intravenous. In a few lines: as §1

Data set [9] deals with Mus musculus. In words: Toxicity in BALB/c nu/nu mouse xenografted with human DMS53 cells assessed as change in platelet count at 8 mg/kg, iv administered for 5 days a week measured after 21 days. In kind it is organism-based, DMS-53. On the set-up: dose 8 mg/kg, route intravenous. The note with it: in vivo, 504 h. In a few lines:
(§5)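 Nude mice carrying DMS-53 xenografts (treatment from 100 mm3) received iv tail-vein doses in 30% propylene glycol/saline, 5 days/week for 21 days. Hematological indices (RBC, hemoglobin, hematocrit, reticulocytes, WBC, platelets) were then compared with vehicle controls.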

Data set [10] deals with Mus musculus. In words: Toxicity in BALB/c nu/nu mouse xenografted with human DMS53 cells assessed as change in body weight at 4 mg/kg, iv administered for 5 days a week measured after 21 days. Type of data set: organism-based, DMS-53. On the set-up: dose 4 mg/kg, route intravenous. Particulars: in vivo, 504 h. In a few lines: as §1
The test system of data set [11] is Mus musculus. The data set can be described thus: Toxicity in BALB/c nu/nu mouse xenografted with human DMS53 cells assessed as change in brain histology at 8 mg/kg, iv administered for 5 days a week measured after 21 days by hematoxylin and eosin staining method. Type of data set: organism-based, DMS-53. More on the design: dose 8 mg/kg, route intravenous. Particulars: in vivo, 504 h. In a few lines:
as §1

Data set [12] concerns Mus musculus. The data set can be described thus: Toxicity in BALB/c nu/nu mouse xenografted with human DMS53 cells assessed as hepatocellular necrosis at 8 mg/kg, iv administered for 5 days a week measured after 21 days by hematoxylin and eosin staining method. More on the design: dose 8 mg/kg, route intravenous. In kind it is organism-based, DMS-53. Particulars: in vivo, 504 h. In a few lines:
(§6)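 Nude mice with DMS-53 xenografts dosed by tail-vein iv injection in 30% propylene glycol/saline, starting at 100 mm3 tumour volume, 5 days/week for 21 days. Spleen, kidney, liver, heart, lungs and brain were stained with H&E, Perls' (Fe loading) and Gomori Trichrome (fibrosis) by standard methods, and an independent veterinary pathologist examined them.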

Data set [13] deals with Mus musculus. In words: Toxicity in BALB/c nu/nu mouse xenografted with human DMS53 cells assessed as change in heart weight at 20 mg/kg, po administered for 3 times a week measured after 20 days. In kind it is organism-based, DMS-53. On the set-up: dose 20 mg/kg, route oral. Particulars: in vivo, 480 h. In a few lines:
as §2

Data set [14] deals with Mus musculus. In words: Toxicity in BALB/c nu/nu mouse xenografted with human DMS53 cells assessed as change in heart weight at 7.5 mg/kg, po administered for 3 times a week measured after 20 days. Type of data set: organism-based, DMS-53. More on the design: dose 7.5 mg/kg, route oral. The note with it: in vivo, 480 h. In a few lines:
as §2

The subject of data set [15] is Mus musculus. In words: Toxicity in BALB/c nu/nu mouse xenografted with human DMS53 cells assessed as change in organ weight at 3 mg/kg, iv administered for 5 days a week measured after 21 days. In kind it is organism-based, DMS-53. On the set-up: dose 3 mg/kg, route intravenous. The note with it: in vivo, 504 h. In a few lines:
as §4

For data set [16], the system named is Mus musculus. The data set can be described thus: Toxicity in BALB/c nu/nu mouse xenografted with human DMS53 cells assessed as change in RBC count at 10 mg/kg, po administered for 3 times a week measured after 20 days. In kind it is organism-based, DMS-53. On the set-up: dose 10 mg/kg, route oral. The note with it: in vivo, 480 h.
In data set [17] the test system is Mus musculus. The data set can be described thus: Toxicity in BALB/c nu/nu mouse xenografted with human DMS53 cells assessed as change in RBC count at 3 mg/kg, iv administered for 5 days a week measured after 21 days. Type of data set: organism-based, DMS-53. More on the design: dose 3 mg/kg, route intravenous. The note with it: in vivo, 504 h.
In data set [18] the test system is Mus musculus. In words: Toxicity in BALB/c nu/nu mouse xenografted with human DMS53 cells assessed as change in reticulocyte count at 6 mg/kg, iv administered for 5 days a week measured after 21 days. In kind it is organism-based, DMS-53. More on the design: dose 6 mg/kg, route intravenous. The note with it: in vivo, 504 h. In a few lines: as §5
Data set [19] deals with Mus musculus. In words: Toxicity in BALB/c nu/nu mouse xenografted with human DMS53 cells assessed as change in hemoglobin level at 7.5 mg/kg, po administered for 3 times a week measured after 20 days. Particulars: in vivo, 480 h. More on the design: dose 7.5 mg/kg, route oral. In kind it is organism-based, DMS-53. In a few lines: as §2
For data set [20], the system named is Mus musculus. The data set can be described thus: Toxicity in BALB/c nu/nu mouse xenografted with human DMS53 cells assessed as body weight change at 20 mg/kg, po administered for 3 times a week measured after 20 days. Particulars: in vivo, 480 h. In kind it is organism-based, DMS-53. On the set-up: dose 20 mg/kg, route oral. In a few lines: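 DMS-53 xenograft nude mice dosed by oral gavage 3 times/week in 30% propylene glycol/saline, with vehicle controls. Average body weight recorded during 20 days of treatment. n = 6–11 mice/condition, mean ± SD.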

The subject of data set [21] is Mus musculus. In words: Toxicity in BALB/c nu/nu mouse xenografted with human DMS53 cells assessed as change in reticulocyte count at 3 mg/kg, iv administered for 5 days a week measured after 21 days. The note with it: in vivo, 504 h. In kind it is organism-based, DMS-53. More on the design: dose 3 mg/kg, route intravenous. In a few lines:
as §5

Data set [22] deals with Mus musculus. In words: Toxicity in BALB/c nu/nu mouse xenografted with human DMS53 cells assessed as change in RBC count at 6 mg/kg, iv administered for 5 days a week measured after 21 days. The note with it: in vivo, 504 h. In kind it is organism-based, DMS-53. More on the design: dose 6 mg/kg, route intravenous.
For data set [23], the system named is Mus musculus. In words: Toxicity in BALB/c nu/nu mouse xenografted with human DMS53 cells assessed as cardiac fibrosis at 3 mg/kg, iv administered for 5 days a week measured after 21 days by […]. In kind it is organism-based, Heart, DMS-53. On the set-up: dose 3 mg/kg, route intravenous. Particulars: in vivo, 504 h. In a few lines:
as §3

Data set [24] concerns Mus musculus. In words: Toxicity in BALB/c nu/nu mouse xenografted with human DMS53 cells assessed as hepatocellular fibrosis at 6 mg/kg, iv administered for 5 days a week measured after 21 days by hematoxylin and eosin staining method. Type of data set: organism-based, DMS-53. On the set-up: dose 6 mg/kg, route intravenous. The note with it: in vivo, 504 h. In a few lines: as §6

The structures appear in SMILES notation.

Among the data in ChEMBL document CHEMBL2203173 (J Med Chem, 2012) are Activity values, retold here.

As to `CN(C(=S)NN=C(c1ccccn1)c1ccccn1)C1CCCCC1.Cl`, the Activity entry is listed as “Non-toxic” in the data set with Mus musculus [1]; “Non-toxic” in the data set with Mus musculus [2]; “Non-toxic” in the data set on Mus musculus [3]; “Non-toxic” in the data set on Mus musculus [4]; “Non-toxic” in the data set with Mus musculus [5]; “Toxic” in the data set with Mus musculus [6]. Moreover, the Activity entry in the data set on Mus musculus [7], in the data set with Mus musculus [8], in the data set on Mus musculus [9], in the data set with Mus musculus [10], in the data set with Mus musculus [11] and in the data set with Mus musculus [12] was “Non-toxic” in each case. The Activity result with Mus musculus [13] is reported as “Non-toxic”.

As to `CCN(C)C(=S)NN=C(c1ccccn1)c1ccccn1.Cl`, the Activity entry is recorded as “Non-toxic” in the data set on Mus musculus [14]; “Toxic” with Mus musculus [15]; “Toxic” in the data set on Mus musculus [16]; “Non-toxic” with Mus musculus [17]; “Toxic” in the data set on Mus musculus [18]; “Toxic” in the data set on Mus musculus [19]. In addition, the Activity entry with Mus musculus [20], in the data set on Mus musculus [21], in the data set with Mus musculus [22], in the data set on Mus musculus [23] and with Mus musculus [24] was “Non-toxic” in each case.
